Assays:
Plasmodium falciparum [1] = test: In vitro growth inhibition of Plasmodium falciparum D6; assay type: functional, organism-based
Method in brief: (§1)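 Asynchronous P. falciparum cultures in human erythrocytes (0.5% parasitemia, 1% final hematocrit) exposed to serially diluted drug for 24 h at 37 °C, then pulsed with 0.5 µCi [³H]hypoxanthine per well. Inhibition from incorporated radioactivity versus drug-free control on the same plate; IC50 from concentration-response curve; mean ± SD of three independent experiments. DMSO ≤0.1% final.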

[2] = Inhibition of haem polymerization
Method in brief: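 Insoluble FcB1R trophozoite material (~4 × 10^7 parasites) was mixed with 0.3 mM bovine haematin in 60 mM sodium acetate, pH 5, plus drug at varied concentrations and 1% DMSO, then incubated 4 h at 37 °C. The washed pellet was treated with SDS, and polymerized haem was dissolved in NaOH and read at 404 nm. Values were corrected for endogenous haemozoin to give IC50. Data are the mean of two independent experiments, each run in duplicate.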

MRC5 [3] = test: Cytotoxicity against MRC-5 cells at concentration 1 uM; assay type: functional; details: Homo sapiens
Method in brief: (§2)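 MRC-5 human embryonic lung diploid cells were seeded at 5000 per well. After 24 h the cells were washed and exposed to 2-fold drug dilutions in RPMI + 5% FCS, with final DMSO below 0.5%. Incubation was 7 days at 37 °C in 5% CO2. Viability was read by MTT absorbance at 540 nm.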

Mus musculus [4] = species on record: Mus musculus; test: In vitro cytotoxic activity against mouse peritoneal macrophages at a concentration 2 uM; Non-toxic; assay type: functional
MRC5 [5] = test: Cytotoxicity against MRC-5 cells at concentration 32 uM; assay type: functional; details: Homo sapiens; method in brief: as §2
Plasmodium falciparum [6] = test: (§3) In vitro growth inhibition of Plasmodium falciparum F32; assay type: functional, organism-based
Plasmodium falciparum [7] = test: (§4) In vitro growth inhibition of Plasmodium falciparum W2; assay type: functional, organism-based
MRC5 [8] = test: Cytotoxicity against MRC-5 cells at concentration 8 uM; assay type: functional; details: Homo sapiens; method in brief: as §2
Mus musculus [9] = species on record: Mus musculus; test: In vitro cytotoxic activity against mouse peritoneal macrophages at a concentration 8 uM; Non-toxic; assay type: functional
MRC5 [10] = test: Cytotoxicity against MRC-5 cells at concentration 0.5 uM; assay type: functional; details: Homo sapiens; method in brief: as §2
Plasmodium falciparum [11] = test: as §3; assay type: functional, organism-based; method in brief: as §1; remark: listed apart in the source
[12] = In vitro cytotoxic activity against mouse peritoneal macrophages at a concentration 8 uM; Toxic; assay type: toxicity
Plasmodium falciparum [13] = test: In vitro growth inhibition of Plasmodium falciparum FcB1R; assay type: functional, organism-based
Method in brief: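 Asynchronous P. falciparum cultures were grown in human erythrocytes at 0.5% parasitemia and 1% hematocrit. They were exposed to serial drug dilutions, with DMSO ≤0.1%, for 24 h at 37 °C before adding 0.5 µCi [3H]hypoxanthine per well. Inhibition was measured as incorporated radioactivity versus drug-free controls on the same plate. IC50 came from concentration–response curves, reported as mean ± SD of three independent experiments; FcB1R used several experiments.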

Plasmodium falciparum [14] = test: as §4; assay type: functional, organism-based; method in brief: as §1; remark: listed apart in the source
[15] = In vitro cytotoxic activity against mouse peritoneal macrophages at a concentration 32 uM; Toxic; assay type: toxicity
[16] = In vitro cytotoxicity against mouse peritoneal macrophages at concentration 8 uM; Toxic; assay type: toxicity
[17] = In vitro cytotoxicity against mouse peritoneal macrophages at concentration 32 uM; Toxic; assay type: toxicity
[18] = In vitro cytotoxic activity against mouse peritoneal macrophages at concentration 32 uM; Toxic; assay type: toxicity

| Compound | IC50 (Plasmodium falciparum [1]) [nM] | IC50 [2] [nM] | cytotoxicity at 1 µM (MRC5 [3]) [%] | Cytotoxicity (Mus musculus [4]) | cytotoxicity at 32 µM (MRC5 [5]) [%] | IC50 (Plasmodium falciparum [6]) [nM] | IC50 (Plasmodium falciparum [7]) [nM] | cytotoxicity at 8 µM (MRC5 [8]) [%] | Cytotoxicity (Mus musculus [9]) | cytotoxicity at 0.5 µM (MRC5 [10]) [%] | IC50 (Plasmodium falciparum [11]) [nM] | Cytotoxicity [12] | IC50 (Plasmodium falciparum [13]) [nM] | IC50 (Plasmodium falciparum [14]) [nM] | Cytotoxicity [15] | Cytotoxicity [16] | Cytotoxicity [17] | Cytotoxicity [18] |
| --- | --- | --- | --- | --- | --- | --- | --- | --- | --- | --- | --- | --- | --- | --- | --- | --- | --- | --- |
| Clc1ccc2c(N3CCNCCN(c4ccnc5cc(Cl)ccc45)CC3)ccnc2c1 | 74.5 | 170000 | 0 | Not toxic | 0 | 64.6 | 170 | 0 | Not toxic | 0 |  |  |  |  |  |  |  |  |
| O=C(CCN1CCCCC1)N1CCN(c2ccnc3cc(Cl)ccc23)CCN(c2ccnc3cc(Cl)ccc23)CC1 | 18.9 |  | 0 | Not toxic | 91 |  |  | 87 |  | 0 | 16.1 | Toxic | 38.6 | 50.2 | Toxic |  |  |  |
| Clc1ccc2c(NCCCCNCCCNc3ccnc4cc(Cl)ccc34)ccnc2c1 |  |  | 0 | Not toxic | 100 |  |  | 100 |  | 0 |  |  | 57 |  |  | Toxic | Toxic |  |
| Clc1ccc2c(N3CCCNCCN(c4ccnc5cc(Cl)ccc45)CCCNCC3)ccnc2c1 |  |  | 0 | Not toxic | 98 |  |  | 0 | Not toxic | 0 |  |  | > 1000 |  |  |  |  | Toxic |

— ChEMBL document CHEMBL1134480, “Antiplasmodial activity and cytotoxicity of bis-, tris-, and tetraquinolines with linear or cyclic amino linkers” (J Med Chem, 2001)
